STAT3 act – IL-6 driven STAT3 reporter potentiators, primary screen, U3A cells, luciferase, luminescence, MLSCN library; IL-6 STAT3-luciferase reporter; 100% = signal with IL-6 EC80 alone; activation (% of control), % at 5.6 µM; 0.91% of 190,000 active;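 active = activation above the screen-wide mean of compound activation plus 3 SD, cut at about 130% in these data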;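 note: 0% = background luminescence of wells with medium and substrate only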
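Material: STAT3-luciferase reporter U3A cells; Probe or stimulus: IL-6 (33 ng/mL); Incubation: compound pre-incubation 1 h before IL-6, then 6 h stimulation at 37 °C; Technique: luminescence from STAT3-driven luciferase reporter; Evaluation: % activation versus median of IL-6-stimulated wells; Controls: IL-6-only high control.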
STAT1 blocker – STAT1 signaling inhibitors, primary screen, cell-based, HTS, luciferase reporter. NIH 3T3 STAT1-luciferase reporter, IFN-gamma, luminescence. inhibition, % at 5.5 µM. 0.35% of 200,000 active. AID 920, 2007;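 active = inhibition above a set limit, the mean inhibition across all tested compounds plus 3 SD, cut at about 34% in these data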;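 note: 0% = IFN-gamma with DMSO and 100% = IFN-gamma with 300 µM nifuroxazide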
STAT1 activator – STAT1 signaling activators, primary screen, cell-based, HTS, luciferase reporter; 2.6% of 200,000 active; NIH 3T3 STAT1-luciferase reporter, IFN-gamma, luminescence; 100% = IFN-gamma alone, no compound; activation (% of control), % at 5.5 µM; AID 932, 2007;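 active = activation above the screen-wide mean activation plus 3 SD, cut at about 130% in these data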;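 note: raw ratio to IFN-gamma control signal so 100% means no change and 0% no light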
STAT3 inh-1 – IL-6 driven STAT3 reporter inhibitors, primary screen, U3A cells, luciferase, luminescence, MLSCN library; IL-6 STAT3-luciferase reporter; host cell line lacks STAT1; inhibition, % at 5.5 µM; 0.89% of 190,000 active;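 active = inhibition above the mean inhibition across all screened compounds plus 3 SD, cut at about 44% in these data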;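 note: 0% = DMSO only wells and 100% = 100 µM nifuroxazide control wells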
APP 5'UTR act – activators of APP 5'UTR luciferase reporter, primary screen, SH-SY5Y cells; SH-SY5Y APP 5'UTR luciferase reporter, luminescence; zero percent = DMSO vehicle wells; activation, % at 2 µM; 1% of 190,000 active; AID 1276, 2008;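 active = activation above a set limit, based on mean plus 3 SD of controls, cut at about 140% in these data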
NF-kB neuron act – activators of NF-kB expression in neurons, primary screen, cell-based, HTS; human neuronal cells, NF-kB reporter expression; active compounds read high; fold change at 12.5 µM; 1.6% of 190,000 active; in the data active = fold change above about 3.3
STAT3 inh-2 – STAT3 reporter inhibitors, retest of hits, confirmation, U3A cells, luciferase, luminescence; shares compounds with STAT3 inh-1; AID 1265, 2008; inhibition, % at 5.7 µM; 45% of 1,200 active; IL-6 STAT3 luciferase reporter; cell line lacks STAT1;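 active = inhibition above the hit cutoff computed for the primary STAT3 screen, cut at about 44% in these data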;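 note: 0% = IL-6 plus DMSO and 100% = IL-6 plus nifuroxazide control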
NFkB inh 2 – NF-kB reporter inhibitors in human cells, confirmation, counter-screen for STAT3 inhibitor project, cell-based, HEK293T, luciferase, TNF-alpha stimulus | shares compounds with STAT3 inh-1 | TNF-alpha induced | inhibition, % at 5.7 µM | 36% of 1,200 active;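 active = inhibition above the mean of solvent-only control wells plus 3 SD, cutoff set per campaign, cut at about 13% in these data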;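 note: 0% = TNF-alpha with DMSO and 100% = TNF-alpha with MG high control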
STAT1 inh STAT3c – STAT1 reporter inhibitors, IFN-gamma induced, confirmation, counter-screen for STAT3 inhibitor project, cell-based, NIH 3T3, luciferase luminescence | shares compounds with STAT3 inh-1 | NIH 3T3 STAT1-luciferase reporter | inhibition, % at 5.7 µM | 27% of 1,200 active;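 active = inhibition above the mean plus 3 SD of solvent-only control wells, limit set per screening run, cut at about 16% in these data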;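 note: 0% = DMSO with IFN-gamma and 100% = nifuroxazide control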
An asterisk follows results filed as active. In the library only some 5.1% were active in any assay of this set; here they are far more common.

Screening CN1c2ccsc2/C(=N/Nc2ccc(F)cc2)CS1(=O)=O returned STAT3 act 126, STAT1 blocker -12, STAT1 activator 111, STAT3 inh-1 -31, APP 5'UTR act 47 and NF-kB neuron act 1.1.
Cc1ccc(S(=O)(=O)NCc2ccncc2)cc1C was read as STAT3 act 39, STAT1 blocker 31, STAT1 activator 70, STAT3 inh-1 74*, APP 5'UTR act 3, NF-kB neuron act 0.89, STAT3 inh-2 76*, NFkB inh 2 26* and STAT1 inh STAT3c 17*.
For O=C(/C=C/c1ccc(Cl)cc1)Nc1nccs1 the results were STAT3 act 67, STAT1 blocker -10, STAT1 activator 109, STAT3 inh-1 44*, APP 5'UTR act 184*, NF-kB neuron act 8.5*, STAT3 inh-2 2, NFkB inh 2 -26 and STAT1 inh STAT3c -164.
O=C(/C=C/c1ccccc1Cl)Nc1cccc(O)c1 was read as STAT3 act 48, STAT1 blocker 32, STAT1 activator 69, STAT3 inh-1 64*, APP 5'UTR act 191*, NF-kB neuron act 12*, STAT3 inh-2 24, NFkB inh 2 14* and STAT1 inh STAT3c 17*.
CNc1ccccc1C(C)(C)c1cc(-c2ccc(F)cc2)no1 was read as STAT3 act 62, STAT1 blocker -2, STAT1 activator 102, STAT3 inh-1 46*, APP 5'UTR act 13, NF-kB neuron act 0.91, STAT3 inh-2 51*, NFkB inh 2 11 and STAT1 inh STAT3c 2.
For Cc1ccc(Cl)cc1N1CCN(C(=O)COc2ccc(S(=O)(=O)NC(C)C)cc2)CC1 the results were STAT3 act 55, STAT1 blocker 11, STAT1 activator 90, STAT3 inh-1 60*, APP 5'UTR act 45, NF-kB neuron act 0.71, STAT3 inh-2 49*, NFkB inh 2 10 and STAT1 inh STAT3c 10.
`COc1ccc(CCNC(=O)c2ccc(CSc3ccccc3)o2)cc1` gave STAT3 act 105, STAT1 blocker 0, STAT1 activator 100, STAT3 inh-1 0, APP 5'UTR act -20 and NF-kB neuron act 1.2.
For O=C(NC1c2ccccc2-c2ccccc21)N1CCCCC1 the results were STAT3 act 61, STAT1 blocker -2, STAT1 activator 101, STAT3 inh-1 52*, APP 5'UTR act 7, NF-kB neuron act 1.1, STAT3 inh-2 35, NFkB inh 2 17* and STAT1 inh STAT3c 3.
For CCO[C@H]1OC(C(=O)N2CCOCC2)=C[C@@H](c2coc3ccccc3c2=O)[C@@H]1CCCO the results were STAT1 blocker 9, STAT1 activator 93, APP 5'UTR act 14 and NF-kB neuron act 1.3.
Screening CCn1c(-c2sc(-c3ccccc3)nc2C)n[nH]c1=S returned STAT3 act 96, STAT1 blocker -4, STAT1 activator 101, STAT3 inh-1 9, APP 5'UTR act -6 and NF-kB neuron act 1.2.
CCN(CC)c1ccc(C=Nc2ccccc2)c(O)c1 was read as STAT3 act 104, STAT1 blocker -6, STAT1 activator 102, STAT3 inh-1 -2, APP 5'UTR act -4 and NF-kB neuron act 1.2.
For CNC(=O)c1cc2ncc(C(F)(F)F)cc2s1 the results were STAT3 act 94, STAT1 blocker -18, STAT1 activator 117, STAT3 inh-1 10, APP 5'UTR act 10 and NF-kB neuron act 1.8.
Screening Cc1ccc(C)c(OCCSc2nnc(C)c(=O)[nH]2)c1 returned STAT3 act 99, STAT1 blocker 7, STAT1 activator 92, STAT3 inh-1 11, APP 5'UTR act 10 and NF-kB neuron act 0.92.
`C/C(=C\C(=O)c1cccnc1)Nc1ccc(O)cc1` gave STAT3 act 97, STAT1 blocker -14, STAT1 activator 113, STAT3 inh-1 2 and NF-kB neuron act 0.68.
Screening Fc1cccc(/C=N/Nc2ccc3ccccc3n2)c1 returned STAT3 act 52, STAT1 blocker 34, STAT1 activator 68, STAT3 inh-1 60*, APP 5'UTR act 225*, NF-kB neuron act 1.2, STAT3 inh-2 17, NFkB inh 2 -4 and STAT1 inh STAT3c -82.
Cc1ccc(-n2c(-c3ccccc3)c[n+]3c2CCc2ccccc2-3)c(C)c1 was read as STAT3 act 47, STAT1 blocker 28, STAT1 activator 74, STAT3 inh-1 66*, APP 5'UTR act 27, NF-kB neuron act 0.76, STAT3 inh-2 60*, NFkB inh 2 -2 and STAT1 inh STAT3c 25*.
Screening CCn1cc(C(=O)N2CCN(c3ccc(OC)cc3)CC2)c(=O)c2cc(S(=O)(=O)N3CCCCC3)ccc21 returned STAT3 act 110, STAT1 blocker 6, STAT1 activator 93, STAT3 inh-1 -9, APP 5'UTR act 9 and NF-kB neuron act 0.94.
Screening O=C(Nc1cc(S(=O)(=O)N2CCCCC2)ccc1Cl)c1ccccc1NS(=O)(=O)c1ccc(F)cc1 returned STAT3 act 58, STAT1 blocker 26, STAT1 activator 77, STAT3 inh-1 51*, APP 5'UTR act 1, NF-kB neuron act 0.35, STAT3 inh-2 36, NFkB inh 2 18* and STAT1 inh STAT3c 29*.
For CCc1nc(CN2CCN(Cc3ccc(F)c(F)c3)C(CCO)C2)c(C)[nH]1 (centres undefined) the results were STAT3 act 105, STAT1 blocker 0, STAT1 activator 98, STAT3 inh-1 0, APP 5'UTR act 23 and NF-kB neuron act 0.98.
For CC1Cc2cc(/C(O)=C3/C(=O)C(=O)N(CCCn4ccnc4)C3c3ccncc3)ccc2O1 (centres undefined) the results were STAT3 act 105, STAT1 blocker 2, STAT1 activator 97, STAT3 inh-1 4, APP 5'UTR act 12 and NF-kB neuron act 1.
For CCOC(=O)c1c(N)sc(C(=O)Nc2ccc3c(c2)OCO3)c1C the results were STAT3 act 31, STAT1 blocker 24, STAT1 activator 76, STAT3 inh-1 85*, APP 5'UTR act 117, NF-kB neuron act 5.5*, STAT3 inh-2 31, NFkB inh 2 17* and STAT1 inh STAT3c -62.

Source: PubChem BioAssay (several laboratories)
